Results published in ChEMBL document CHEMBL4011628, “Pharmacophore Identification and Scaffold Exploration to Discover Novel, Potent, and Chemically Stable Inhibitors of Acid Ceramidase in Melanoma Cells” (J Med Chem, 2017).
Activity calls are given as the source filed them. The calls are words filed in the database; no cut-off is given here.

Assays:
[1] = Half life in acetate buffer at pH 4.5 at 10 uM by UPLC/MS analysis; assay type: physicochemical
Summary of the method: (§1)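 Compound taken from 10 mM DMSO stock to 10 μM in PBS pH 7.4 (prewarmed) or acetate pH 4.5, held at 37 °C with shaking. Samples taken over time and diluted in ACN. Analysed by UPLC BEH C18 (30–100% ACN over 4 min) with qTOF HRMS in positive ion mode. Half-life from one-phase decay fit of peak area versus time.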

[2] = Half life in PBS buffer at pH 7.4 at 10 uM by UPLC/MS analysis; assay type: physicochemical; summary of the method: as §1
[3] = target: Acid ceramidase (Homo sapiens, UniProt Q13510); assay: Inhibition of human C-terminal His-tagged acid ceramidase variant 1 expressed in HEK293 cells using fluorogenic substrate Rbm-14-12 preincubated for 30 mins followed by substrate addition measured after 1 hr by fluorogenic assay; assay type: cell-based
[4] = Half life in mouse plasma at 2 uM up to 120 mins by UPLC/MS analysis; assay type: ADME, cell-free
Summary of the method: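 Mouse plasma with 5% DMSO, prewarmed 15 min at 37 °C; compound final 2.0 μM. Aliquots at 0, 5, 15, 30, 60 and 120 min quenched in cold ACN containing 200 nM warfarin internal standard. Spun 3500g, 15 min, 4 °C; supernatant run on UPLC/MS TQD. Half-life from one-phase decay fit of peak area versus time.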

[5] = target: T1, Acid ceramidase (Homo sapiens, UniProt Q13510); assay: Inhibition of acid ceramidase in human A375 cells using fluorogenic substrate Rbm-14-12 preincubated for 2 hrs followed by substrate addition measured after 3 hrs by fluorogenic assay; assay type: cell-based
T1 sequence (Q13510 whole entry): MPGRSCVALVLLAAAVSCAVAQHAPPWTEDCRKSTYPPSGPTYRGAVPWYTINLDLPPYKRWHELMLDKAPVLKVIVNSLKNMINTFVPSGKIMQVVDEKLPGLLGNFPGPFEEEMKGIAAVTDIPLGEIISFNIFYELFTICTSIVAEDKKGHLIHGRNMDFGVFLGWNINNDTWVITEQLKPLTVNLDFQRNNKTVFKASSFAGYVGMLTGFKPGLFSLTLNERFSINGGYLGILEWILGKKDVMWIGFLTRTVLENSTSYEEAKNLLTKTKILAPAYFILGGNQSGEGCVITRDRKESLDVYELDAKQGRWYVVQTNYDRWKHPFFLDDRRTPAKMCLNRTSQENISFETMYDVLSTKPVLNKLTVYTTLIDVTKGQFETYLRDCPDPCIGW
Summary of the method: (§2)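 A375 (5 × 10^4) or G-361 (2.5 × 10^4) cells grown in DMEM with 10% FBS and 2 mM glutamine. Compounds or DMSO added 24 h after seeding, 2 h at 37 °C. Rbm-14-12 then added to 20 μM final for 3 h. Stopped with methanol/NaIO4; fluorescence read at ex 355/em 460. Run in triplicate; IC50 from four-parameter fit, mean ± SD of two independent experiments.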

[6] = test system: G-361; assay: Cytotoxicity against human G361 cells assessed as […] in cell viability after 72 hrs by MTT assay; assay type: cell-based; conditions: g-361, 72 h
[7] = test system: A-375; assay: Cytotoxicity against human A375 cells assessed as […] in cell viability after 72 hrs by MTT assay; assay type: cell-based; conditions: a-375, 72 h
[8] = target: T1, Acid ceramidase; assay: Inhibition of acid ceramidase in human G361 cells using fluorogenic substrate Rbm-14-12 preincubated for 2 hrs followed by substrate addition measured after 3 hrs by fluorogenic assay; assay type: cell-based; summary of the method: as §2
[9] = target: T2, Acid ceramidase (Homo sapiens) (UniProt Q13510); assay: Covalent binding affinity to recombinant human acid ceramidase assessed as N-terminal CTSIVAEDK peptide adduct formation at 10:1 molar ratio of compound to protein after 1 hr by trypsin digestion-based UPLC-MS analysis
T2 sequence (whole entry): T1 sequence (Q13510 whole entry)
Summary of the method: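 Purified recombinant human AC (10 μg) preincubated 1 h at 37 °C in 20 mM acetate pH 4.5 with 3 mM DTT. Compound then added at 10:1 molar ratio to protein, 1 h at 37 °C; DMSO control. Stopped with cold acetone, pellet dried, redissolved in 50 mM (NH4)2CO3 pH 8. Trypsin 1:50 w/w overnight at 37 °C; peptides read by LC-MS.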

half-life at 10 µM [1] [min]	half-life at 10 µM [2] [min]	IC50 [3] [nM]	half-life at 2 µM [4] [min]	IC50 [5] [nM]	IC50 [8] [nM]	Activity [9]	Compound	Activity [6]	Activity [7]
42	13	29.3	13	–	–	–	Nc1nc2ccccc2n1C(=O)NCc1ccccc1	–	–
27	10	68.4	< 5	–	–	–	Cc1ccccc1CNC(=O)n1c(N)nc2ccccc21	–	–
–	–	2.4	–	–	–	–	CCCCCCNC(=O)n1c(N)nc2ccccc21	–	–
–	–	> 10000	–	–	–	–	CCCCCCNC(=O)Nc1nc2ccccc2s1	–	–
> 120	2	2.2	< 5	–	–	–	CCCCCCNC(=O)n1nnc2ncccc21	–	–
> 120	134	4.7	> 120	–	–	–	O=C(NCCCCc1ccccc1)n1ncc2ccccc21	–	–
–	–	> 10000	–	–	–	–	CCCCCCNC(=O)Nc1nc2ccccc2[nH]1	–	–
34	23	7	< 5	–	–	–	Cc1ccc(CNC(=O)n2c(N)nc3ccccc32)cc1	–	–
> 120	> 120	21	> 120	–	–	–	O=C(NCCCCc1ccccc1)n1c(=O)n(C(=O)NCCCCc2ccccc2)c2ccccc21	–	–
8	7	1	11	–	–	–	Cc1nc2ccccc2n1C(=O)NCCCCc1ccccc1	–	–
> 120	9	7	29	–	–	–	CCCCCCNC(=O)N1C(=O)c2ccccc2C1=O	–	–
> 120	> 120	13.9	> 120	967	2780	Active	COc1nc2ccccc2n1C(=O)NCCCCc1ccccc1	Non-Toxic	Non-Toxic
82	58	55.9	44	–	–	–	Cc1ccccc1CNC(=O)n1cnc2ccccc21	–	–
> 120	6	2.4	23	–	–	–	O=C(NCCCCc1ccccc1)N1C(=O)c2ccccc2C1=O	–	–
> 120	> 120	> 10000	> 120	–	–	–	O=C(NCCCCc1ccccc1)n1c(=O)[nH]c2ccccc21	–	–
> 120	81	9.9	> 120	–	–	–	CCCCCCNC(=O)n1ncc2ccccc21	–	–

half-life at 10 µM [1] [min]	half-life at 10 µM [2] [min]	IC50 [3] [nM]	half-life at 2 µM [4] [min]	IC50 [5] [nM]	IC50 [8] [nM]	Activity [9]	Compound	Activity [6]	Activity [7]
–	–	> 10000	–	–	–	–	O=C(NCCCCc1ccccc1)Nc1nc2ccccc2o1	–	–
–	–	20.7	–	191	758	–	CCCCCCNC(=O)n1cc(F)c(=O)[nH]c1=O [CARMOFUR]	–	–
43	14	0.9	9	–	–	–	Nc1nc2ccccc2n1C(=O)NCCCCc1ccccc1	–	–
> 120	–	2.1	–	–	–	–	O=C(NCCCCc1ccccc1)n1nnc2ccccc21	–	–
> 120	> 120	14.8	94	505	928	–	Cc1ccc(CNC(=O)n2cnc3ccccc32)cc1	Non-Toxic	Non-Toxic
> 120	17	4.1	13	–	–	–	CCCCCCNC(=O)n1nnc2ccccc21	–	–
–	–	> 10000	–	–	–	–	O=C(NCCCCc1ccccc1)Nc1nc2ccccc2s1	–	–
27	11	8.5	< 5	–	–	–	Cc1cccc(CNC(=O)n2c(N)nc3ccccc32)c1	–	–
94	> 120	22.5	108	1060	2800	–	O=C(NCc1ccccc1)n1cnc2ccccc21	Non-Toxic	Non-Toxic
> 120	59	6.6	> 120	–	–	–	CCCCCCNC(=O)n1cnc2ccccc21	–	–
–	–	> 10000	–	–	–	–	O=C(NCCCCc1ccccc1)Nc1nc2ccccc2[nH]1	–	–
> 120	2	1.3	< 5	–	–	–	O=C(NCCCCc1ccccc1)n1nnc2ncccc21	–	–
–	–	> 10000	–	–	–	–	CCCCCCNC(=O)Nc1nc2ccccc2o1	–	–
> 120	50	2.5	> 120	75.6	230	Active	O=C(NCCCCc1ccccc1)n1cnc2ccccc21	Non-Toxic	Non-Toxic
> 120	56	8.3	71	–	–	–	Cc1cccc(CNC(=O)n2cnc3ccccc32)c1	–	–
